Experimental data taken from ChEMBL document CHEMBL4219071, “New histone demethylase LSD1 inhibitor selectively targets teratocarcinoma and embryonic carcinoma cells” (Bioorg Med Chem, 2018).
Active and inactive are the calls of the source. No cut-off for these calls is given here.

Assays:
[1] = system: F9; assay: Cytotoxicity against mouse F9 cells at 2 uM after 16 to 30 hrs hrs by microscopic analysis; assay type: functional, cell-based
Summary of the method: (§1)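 Actively growing (30–50% confluent) cells were given a single 2 μM dose, with DMSO as the vehicle control, for 16 h. They were imaged by microscopy with a 10×10 lens. Triplicate dishes (technical repeats) were trypsinised, diluted and blindly counted on a hemacytometer, averaging the four corner squares to give cells per dish. Treated and control means were compared by two-tailed t-test.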

[2] = system: HCT-116; assay: Cytotoxicity against human HCT116 cells at 2 uM after 16 to 30 hrs hrs by microscopic analysis; assay type: functional, cell-based; summary of the method: as §1
[3] = system: PA-1; assay: Cytotoxicity against human PA1 cells at 2 uM after 16 to 30 hrs hrs by microscopic analysis; assay type: functional, cell-based; summary of the method: as §1
[4] = system: NIH3T3; assay: Growth inhibition of mouse NIH/3T3 cells at 20 to 40 uM after 30 hrs by microscopic analysis; assay type: cell-based; conditions: nih3t3, 30 h
Summary of the method: (§2)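 F9 or NIH3T3 cells in active growth, exposed 30 h to a range of concentrations with DMSO controls, then imaged by microscope. Triplicate dishes trypsinized and counted blind on a hemacytometer (four corners, mean cells per dish). Control vs treated compared by two-tailed equal-variance t-test.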

[5] = target: Lysine-specific histone demethylase 1A (Mus musculus) (UniProt Q6ZQ88); assay: Inhibition of LSD1 in mouse F9 cells assessed as downregulation of OCT4 protein at 20 to 40 uM by Western blot analysis; assay type: cell-based
Summary of the method: (§3)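 F9 cells exposed 30 h to a range of concentrations, then lysed directly in 0.5% SDS lysis buffer with protein loads equalized. SOX2 and OCT4 detected by Western blot, actin as loading control, bands quantified.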

[6] = target: Lysine-specific histone demethylase 1A (Homo sapiens) (UniProt O60341); assay: Inhibition of LSD1 in human PA1 cells assessed as downregulation of OCT4 protein at 10 to 40 uM after 16 hrs by Western blot analysis
[7] = target: Lysine-specific histone demethylase 1A (Homo sapiens) (UniProt O60341); assay: Inhibition of LSD1 in human PA1 cells assessed as increase in H3K4me1 levels at 20 uM after 16 hrs by Western blot analysis; assay type: cell-based
Summary of the method: (§4)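 Actively growing HCT116 or PA-1 cells were treated with CBB3001 or DMSO vehicle for 16 hours. Total histones were extracted, and mono-, di- and trimethylated H3K4 and total histone H3 were probed by Western blot with specific antibodies and quantified. Treatments were run in technical triplicate.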

[8] = system: PA-1; assay: Reversible growth inhibitory activity of human PA1 cells at 20 to 40 uM preincubated for 24 hrs followed by 24 hrs recovery by microscopic analysis; assay type: functional, cell-based
Summary of the method: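 PA-1 cells in active growth, exposed 24 h to a range of concentrations. Compound removed, cells washed extensively and regrown 24 h in fresh medium without compound. Cells imaged, then triplicate dishes trypsinized and counted blind on a hemacytometer (four corners). Three independent experiments.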

[9] = target: Lysine-specific histone demethylase 1A (Homo sapiens) (UniProt O60341); assay: Inhibition of LSD1 in human HCT116 cells assessed as increase in H3K4me1 levels at 20 uM after 16 hrs by Western blot analysis; assay type: cell-based; summary of the method: as §4
[10] = target: Lysine-specific histone demethylase 1A (Homo sapiens) (UniProt O60341); assay: Inhibition of LSD1 in human PA1 cells assessed as downregulation of SOX2 protein at 10 to 40 uM after 16 hrs by Western blot analysis
[11] = target: Lysine-specific histone demethylase 1A (Mus musculus) (UniProt Q6ZQ88); assay: Inhibition of LSD1 in mouse F9 cells assessed as downregulation of SOX2 protein at 20 to 40 uM by Western blot analysis; assay type: cell-based; summary of the method: as §3
[12] = target: Lysine-specific histone demethylase 1A (Homo sapiens) (UniProt O60341); assay: Inhibition of LSD1 in human HCT116 cells assessed as increase in H3K4me2 levels at 20 uM after 16 hrs by Western blot analysis; assay type: cell-based; summary of the method: as §4
[13] = system: HCT-116; assay: Cytotoxicity against human HCT116 cells assessed as cell growth inhibition at >40 uM after 16 hrs by microscopic analysis; assay type: functional, cell-based
Summary of the method: (§5)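 Actively growing HCT116 or PA-1 cells (30–50% confluent), DMSO vehicle control, exposed 16 h over a range of concentrations. Cells imaged by microscope (10×10 lens). Triplicate dishes trypsinized, diluted, spotted blind on a hemacytometer, four corners counted for mean cells per dish. Treated vs control compared by two-tailed t-test. Three independent experiments.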

[14] = system: PA-1; assay: Effect on H3K4me3 levels in human PA1 cells at 20 uM after 16 hrs by Western blot analysis; assay type: functional, cell-based
Summary of the method: (§6)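 HCT116 or PA-1 cells exposed 16 h to a range of concentrations. Total histones extracted. Mono-, di- and trimethylated H3K4 and total histone H3 detected by Western blot with specific antibodies and quantified.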

[15] = target: Lysine-specific histone demethylase 1A (Homo sapiens) (UniProt O60341); assay: Inhibition of LSD1 in human PA1 cells assessed as downregulation of SOX2 protein expression at 20 to 40 uM after 16 hrs by Western blot analysis; assay type: cell-based
Summary of the method: (§7)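 PA-1 cells in log-phase growth were exposed to CBB3001 for 16 hours and lysed directly in buffer containing 0.5% SDS. Equalized lysates were Western blotted for SOX2, OCT4, LSD1, H3K4me1/2/3 and histone H3 using specific antibodies, with band quantification.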

[16] = system: F9; assay: Growth inhibition of mouse F9 cells at 20 to 40 uM after 30 hrs by microscopic analysis; assay type: functional, cell-based; summary of the method: as §2
[17] = system: PA-1; assay: Cytotoxicity against human PA1 cells assessed as cell growth inhibition at 5 to 20 uM after 12 to 16 hrs by microscopic analysis; assay type: functional, cell-based; summary of the method: as §5
[18] = target: Lysine-specific histone demethylase 1A (Homo sapiens) (UniProt O60341); assay: Inhibition of LSD1 in human PA1 cells assessed as downregulation of OCT4 protein expression at 20 uM after 16 hrs by Western blot analysis; assay type: cell-based; summary of the method: as §7
[19] = system: HCT-116; assay: Effect on H3K4me3 levels in human HCT116 cells at 20 uM after 16 hrs by Western blot analysis; assay type: functional, cell-based; summary of the method: as §6
[20] = target: Lysine-specific histone demethylase 1A (Homo sapiens) (UniProt O60341); assay: Inhibition of LSD1 in human PA1 cells assessed as increase in H3K4me2 levels at 20 uM after 16 hrs by Western blot analysis; assay type: cell-based; summary of the method: as §4

In the case of N[C@H]1CC[C@H](N[C@@H]2C[C@H]2c2ccccc2)CC1, the Activity [1] is reported as “Active”, the Activity [2] is reported as “Active” and the Activity [3] is reported as “Active”.
In the case of CC(C)(C)OC(=O)N[C@@H]1C[C@H]1c1ccc(OC(=O)OC(C)(C)C)cc1, the “growth inhibition (GI)” value [4] is reported as “Non-Toxic”, the inhibition [5] is reported as “Active” and the inhibition [6] is reported as “Active”. The inhibition [7] was “Active”, the “growth inhibition (GI)” value [8] was “inactive” and the inhibition [9] was “Active”. The inhibition [10] was “Active”, the inhibition [11] was “Active” and the inhibition [12] was “Active”. For the same molecule, the “growth inhibition (GI)” value [13] was “inactive”, the Activity [14] was “inactive” and the inhibition [15] was “Active”. The “growth inhibition (GI)” value [16] was “Active”, the “growth inhibition (GI)” value [17] was “Active” and the inhibition [18] was “Active”. The Activity [19] was “inactive” and the inhibition [20] was “Active”.
